From PubChem
TRPC4 agonist = activators of mouse TRPC4 channel. B-score at 10 µM. Q9QUQ5. HEK293 TRPC4beta/mu-opioid, Fluo4 calcium fluorescence; hits give high values. 0.49% of 310,000 active. AID 2237;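 active = B-score above 5 SD of library B-scores, and initial fluorescence ratio not above library mean plus 5 SD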;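 note: positive B-score marks a calcium rise read as TRPC4 activation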
Target sequence (Q9QUQ5 whole entry, looked up): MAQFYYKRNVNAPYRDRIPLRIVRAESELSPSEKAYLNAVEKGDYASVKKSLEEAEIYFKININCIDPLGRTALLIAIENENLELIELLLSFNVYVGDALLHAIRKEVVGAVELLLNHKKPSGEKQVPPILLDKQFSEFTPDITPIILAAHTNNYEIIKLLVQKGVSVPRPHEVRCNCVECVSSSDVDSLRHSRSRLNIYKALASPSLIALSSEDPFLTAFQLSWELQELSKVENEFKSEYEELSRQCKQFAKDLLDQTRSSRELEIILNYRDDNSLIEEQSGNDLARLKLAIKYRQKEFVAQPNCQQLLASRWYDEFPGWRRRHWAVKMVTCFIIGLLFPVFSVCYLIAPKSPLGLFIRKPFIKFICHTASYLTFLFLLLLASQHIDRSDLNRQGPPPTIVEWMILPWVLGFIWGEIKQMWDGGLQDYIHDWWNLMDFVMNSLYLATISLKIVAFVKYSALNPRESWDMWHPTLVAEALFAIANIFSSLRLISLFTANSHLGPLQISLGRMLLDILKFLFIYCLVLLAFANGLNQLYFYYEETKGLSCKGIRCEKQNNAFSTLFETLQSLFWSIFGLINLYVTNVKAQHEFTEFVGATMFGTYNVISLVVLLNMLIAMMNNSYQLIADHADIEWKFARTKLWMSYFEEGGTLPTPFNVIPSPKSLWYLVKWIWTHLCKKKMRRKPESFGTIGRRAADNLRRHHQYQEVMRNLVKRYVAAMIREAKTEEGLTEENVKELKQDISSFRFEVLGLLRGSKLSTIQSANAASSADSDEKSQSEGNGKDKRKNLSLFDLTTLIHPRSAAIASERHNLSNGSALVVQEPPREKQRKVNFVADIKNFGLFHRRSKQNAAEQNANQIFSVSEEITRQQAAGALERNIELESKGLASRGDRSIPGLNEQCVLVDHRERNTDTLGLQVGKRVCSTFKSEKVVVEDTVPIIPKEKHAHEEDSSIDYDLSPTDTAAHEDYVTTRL
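System – HEK293 cells stably co-expressing mouse TRPC4beta and mu-opioid receptor · Signal – Fluo4 calcium-sensitive dye fluorescence, kinetic, 1 Hz baseline · Benchmarks – buffer (low) and maximal DAMGO (high) · Read-out – B score of integrated fluorescence ratio per well · Incubation – dye loading 45 min room temperature, 110 s kinetic read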
TRPC6 inhibitor = blocks the mouse TRPC6 cation channel. Q61143. HEK293-TRPC6, membrane potential dye, ACh-evoked depolarization; hits give low values. B-score at 10 µM. 1.1% of 310,000 active. AID 2553;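 active = B-score under library mean minus 3 SD, initial fluorescence not abnormally high, positive integrated signal ratio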;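 note: B-score derived from integrated fluorescence ratio over the kinetic read; more negative B-score means stronger inhibition of depolarization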
TRPC6 activator = mouse TRPC6 channel activation; Q61143; HEK293-TRPC6 membrane potential dye fluorescence; hits give high values; B-score at 10 µM; 0.13% of 310,000 active; AID 2550;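 active = B-score of the integrated fluorescence ratio above library mean plus 3 SD, and starting fluorescence ratio within library mean plus 5 SD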;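 note: higher score means more depolarization so channel activation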
TRPC4 PAM = TRPC4 (mouse) allosteric potentiation. Q9QUQ5. HEK293 TRPC4beta/mu-opioid, DAMGO EC20, Fluo-4 Ca2+ flux; hits give high values. B-score at 10 µM. 0.42% of 310,000 active. AID 2227;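 active = B-score of calcium response area above 5 SD of library B-scores, with initial fluorescence ratio within 5 SD of library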;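 note: B-score of integrated fluorescence ratio over time as area under calcium response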
TRPC4 inh = inhibitors of mouse TRPC4 channel; Q9QUQ5; HEK293 TRPC4beta/mu-opioid, DAMGO-evoked Fluo4 calcium flux; hits give low values; B-score at 10 µM; 0.39% of 300,000 active; AID 2247;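 active = B-score over 3 SD under the library average, no early fluorescence shift, positive overall ratio signal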
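Test system – stable TRPC4beta/mu-opioid receptor HEK293 cells · Probe or stimulus – DAMGO, a submaximal dose followed by a maximal one · Dosing – one concentration per compound · Signal – Fluo4 calcium fluorescence by kinetic imaging, 5 s 1 Hz baseline · Evaluation – per-well B score of integrated baseline-normalized Fluo4 ratio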
TRPC4 spec 2 = mouse TRPC4 off-target activity of TRPC6 inhibitors, second screen; shares compounds with TRPC6 inhibitor; HEK293 TRPC4/MOR, membrane potential dye fluorescence; channel activated by saturating DAMGO dose; inhibition, % at 10 µM; 42% of 920 active;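 active = compounds whose fluorescence signal differed from control wells by over 3 SD, either direction, in both duplicate plates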
TRPC4 spec = mouse TRPC4 off-target activity of TRPC6 inhibitors; shares compounds with TRPC6 inhibitor; HEK293 TRPC4/mu-opioid, membrane potential fluorescence; activity change, negative = inhibition, % at 10 µM; 61% of 920 active; AID 2777;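 active = rise or fall in signal beyond 3 SD of buffer-only wells in both replicate plates, either sign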;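 note: integrated kinetic ratio of fluorescence range over baseline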
HEK293 MPD ctr 2-1 = parental HEK293 nonspecific activity of TRPC6 inhibitors, second screen | 31% of 920 active | parental HEK293 membrane potential dye fluorescence; maximal acetylcholine challenge after compound addition | shares compounds with TRPC6 inhibitor | signal change vs control, % at 10 µM;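 active = membrane potential signal moving either way by over 3 SD of the maximum-effect control, in both duplicate plates, meaning non-specific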
HEK293 MPD ctr-1 = counter-screen for TRPC6 inhibitors: effect in parental HEK293 cells. membrane potential signal change, % at 10 µM. shares compounds with TRPC6 inhibitor. parental HEK293 membrane potential dye fluorescence. 60% of 920 active;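 active = membrane potential signal shifting up or down by more than 3 SD of buffer-only wells, on both duplicate plates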
HEK293 MPD ctr-2 = checks TRPC6 modulator effects in parental HEK293 cells; membrane potential signal change, % at 10 µM; membrane potential dye fluorescence; shares compounds with TRPC6 inhibitor; 51% of 2,400 active;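 active = membrane potential signal moves up or down beyond 5 SD from buffer-only wells, on both duplicate plates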
HEK293 MPD ctr 2-2 = second counter-screen for TRPC6 modulators: effect in parental HEK293 cells; membrane potential dye fluorescence; after compound, maximal acetylcholine stimulation; AID 488926; inhibition, % at 10 µM; shares compounds with TRPC6 inhibitor; 14% of 2,400 active;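 active = membrane potential signal drops by more than 5 SD from the mean control signal, in both duplicate plates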;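 note: plate controls were acetylcholine ECmax control wells for no effect and buffer only wells for full effect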
TRPC4 ctr mod = tests whether TRPC6 modulators also affect mouse TRPC4 | percent change from control (negative = decrease, positive = increase), % at 10 µM | shares compounds with TRPC6 inhibitor | HEK293 TRPC4/mu-opioid, membrane potential fluorescence | 69% of 2,400 active;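 active = membrane potential signal moved up or down beyond 5 SD of buffer control wells, in both duplicate plates, actives on both sides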;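 note: plate controls were assay buffer wells for no effect and DAMGO maximal-effect wells for full effect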
TRPC4 ctr inh 2 = second check of whether TRPC6 modulators also affect mouse TRPC4. shares compounds with TRPC6 inhibitor. HEK293 TRPC4/mu-opioid, membrane potential dye fluorescence; stimulated with maximal-effect DAMGO. inhibition, % at 10 µM. 55% of 2,400 active. AID 488928;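 active = drop in membrane potential signal beyond 5 SD of the control wells in both duplicate plates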;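 note: TRPC4 counter screen for TRPC6 hits run under conditions tuned for TRPC6 not TRPC4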
TRPC6 block conf = confirmation of mouse TRPC6 inhibitors. shares compounds with TRPC6 inhibitor. HEK293-TRPC6, membrane potential dye, ACh-evoked depolarization. inhibition, % at 10 µM. 43% of 3,300 active. AID 488960;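 active = fluorescence ratio falls more than 5 SD below the full-stimulation control mean, in both duplicate runs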;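 note: integrated fluorescence ratio of peak minus minimum over baseline after agonist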
TRPC6 act confirm = mouse TRPC6 activator confirmation; HEK293-TRPC6 membrane potential dye fluorescence, FDSS; 11% of 2,800 active; shares compounds with TRPC6 inhibitor; activation, % at 10 µM;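 active = ratio signal rise beyond 5 SD above unstimulated control wells' mean, seen in both duplicate runs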;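 note: plate controls were buffer EC0 wells for no effect and acetylcholine ECmax response for full effect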
The depositor's hits bear a star; i = inactive; nt = no result shown. A selection: hits, their analogues and other compounds. The true share with any hit is near 2.3%.

SMILES	TRPC4 agonist	TRPC6 inhibitor	TRPC6 activator	TRPC4 PAM	TRPC4 inh	TRPC6 block conf	TRPC6 act confirm	others
CC[N+]1(C)CCC(=C2c3ccccc3CC(=O)c3sccc32)CC1 (stereo not drawn)	i	-13.7*	i	i	i	79.8%*	i	TRPC4 spec 2=i;TRPC4 spec=i;HEK293 MPD ctr 2-1=43.0%*;HEK293 MPD ctr-1=i
CN(C)c1ccc(NC(=S)c2ccc3ccccc3n2)cc1	i	i	i	i	i	nt	nt
CCc1ccc(C(=O)N2CCCN(C)CC2)s1	i	i	i	i	i	nt	nt
Cc1ccc(NS(=O)(=O)c2ccc(C(=O)N3CCC3)cc2)cc1	i	i	i	i	i	nt	nt
O=C(O)CC1S/C(=N\N=C2\C(=O)Nc3ccccc32)N(c2ccc(O)cc2)C1=O (stereo not drawn)	i	i	i	i	i	nt	nt
CCOC(=O)C1(C)/C(=N/Nc2ccccc2OC)C(=O)C(=O)N1c1ccccc1 (stereo not drawn)	i	-8.06*	i	i	i	44.5%*	i	HEK293 MPD ctr-2=-225.5%*;HEK293 MPD ctr 2-2=i;TRPC4 ctr mod=-40.0%*;TRPC4 ctr inh 2=68.5%*
CC(=O)Nc1ccc(S(=O)(=O)Nc2nnc(CC(C)(C)C)s2)cc1	i	i	i	i	i	nt	nt
CC[N+](C)(CC)CC(=O)OCC1C(C)C=C(C)CC1C (stereo not drawn)	i	-8.45*	i	i	i	i	i	TRPC4 spec 2=i;TRPC4 spec=i;HEK293 MPD ctr 2-1=i;HEK293 MPD ctr-1=i
CCn1cc([N+](=O)[O-])c(C(=O)N2CCCc3ccccc32)n1	i	i	i	i	i	nt	nt
Cc1cc(C)n(-c2nnc(C)n2/N=C/c2ccccc2OCc2ccccc2Cl)n1	i	i	13.1*	i	i	i	116.5%*	HEK293 MPD ctr-2=473.5%*;HEK293 MPD ctr 2-2=i;TRPC4 ctr mod=85.0%*;TRPC4 ctr inh 2=i
CCn1c(=O)c2sccc2n(CC(=O)NC2CCCC2)c1=O	i	i	i	i	i	nt	nt
CCOC(=O)N1CCN(c2ncc(C(F)(F)F)cc2Cl)CC1	i	i	i	i	i	nt	nt
Cc1ccc2c(c1)c1c(n2CC(O)CN2CCC(C)CC2)CCCC1 (stereo not drawn)	i	-5.81*	i	i	i	40.0%*	i	HEK293 MPD ctr-2=i;HEK293 MPD ctr 2-2=i;TRPC4 ctr mod=12.5%*;TRPC4 ctr inh 2=53.5%*
